Laboratory results reported in ChEMBL document CHEMBL1255196, “Radiosensitization of cancer cells by hydroxychalcones” (2010).
Calls of active or inactive are those of the source. No cut-off for these calls is given here.

Experiments:
[1] = tested on: HT-29; experiment: Cytotoxicity against human HT-29 cells assessed as plating efficiency at 10 uM; type: functional
Summary of the method: (§1)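 Colony formation assay of HT-29 cells exposed to drug or DMSO for 2 hr. Plating efficiency defined non-toxic concentrations, meaning plating efficiency above 80%. After 10 to 14 days colonies were fixed in 3:1 methanol/acetic acid for 15 min, stained with 0.5% crystal violet in methanol for 15 min, and counted to give percent survival.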

[2] = tested on: HT-29; experiment: Induction in heat-induced cell killing in human HT-29 cells; type: functional, cell-based
Summary of the method: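 HT-29 cells were treated with drug or DMSO and heated at 41°C for 2 hr. Medium was then replaced and cells grown 10-14 days. Colonies were stained and counted. Four flasks per condition.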

[3] = tested on: HT-29; experiment: Phototoxicity against human HT-29 cells at 10 uM irradiated with 4 Gy/min; type: functional, cell-based
[4] = tested on: Nucleic Acid; experiment: Induction of Hsf1 DNA binding affinity in human HT-29 cells at 8 uM after 2 hrs; type: cell-based
Summary of the method: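 HT-29 cells were incubated with drug for 2 hr at 37°C (30 min is also stated for the treatment) and nuclear protein was extracted. Gel shift assay used a 32P-labelled rat Hsp70 heat shock element oligomer. Hsf1 identity was confirmed by antibody supershift.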

[5] = tested on: HT-29; experiment: Phototoxicity against human HT-29 cells irradiated with 2 Gy/min; type: functional, cell-based
[6] = tested on: HT-29; experiment: Phototoxicity against human HT-29 cells assessed as polyploidy formation at 10 uM irradiated with 4 Gy/min; type: functional, cell-based
Summary of the method: (§2)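 They were fixed by adding cold 70% ethanol, washed in PBS, and stained with propidium iodide plus RNase for 30-45 min at 37°C. Flow cytometry scored polyploidy and sub-G0 cells 48 hr after irradiation.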

[7] = tested on: HT-29; experiment: Cytotoxicity against human HT-29 cells assessed as plating efficiency at 25 uM; type: functional; summary of the method: as §1
[8] = tested on: HT-29; experiment: Cell cycle arrest in photoirradiated human HT-29 cells assessed as accumulation at subG0 phase after 48 hrs; type: functional, cell-based; summary of the method: as §2

Structure (SMILES)	Activity [1]	Activity [2]	Activity [3]	Activity [4]	Activity [5]	Activity [6]	Activity [7]	Activity [8]
O=C(/C=C/c1ccccc1O)c1ccccc1O	>80%	Active	Active	Active				
O=C(/C=C/c1ccccc1)c1cc(O)ccc1O			Active	Active	Dose-dependent effect	Active	>80%	Active
